Assay results taken from ChEMBL document CHEMBL1240409, “Design, synthesis and evaluation of (E)-alpha-benzylthio chalcones as novel inhibitors of BCR-ABL kinase” (Bioorg Med Chem, 2010).
Calls of active or inactive are those of the source. The calls are words filed in the database; no cut-off is given here.

Legend:
[1] = Aqueous solubility of the compound
Bcr/Abl fusion protein [2] = target: T1, Bcr/Abl fusion protein (Homo sapiens, UniProt P00519); assay: Inhibition of BCR/ABL p210 autophosphorylation in human K562 cells after 2 hrs by Western blot analysis; format: cell-based
T1 sequence (P00519 whole entry, the tested form may be a part): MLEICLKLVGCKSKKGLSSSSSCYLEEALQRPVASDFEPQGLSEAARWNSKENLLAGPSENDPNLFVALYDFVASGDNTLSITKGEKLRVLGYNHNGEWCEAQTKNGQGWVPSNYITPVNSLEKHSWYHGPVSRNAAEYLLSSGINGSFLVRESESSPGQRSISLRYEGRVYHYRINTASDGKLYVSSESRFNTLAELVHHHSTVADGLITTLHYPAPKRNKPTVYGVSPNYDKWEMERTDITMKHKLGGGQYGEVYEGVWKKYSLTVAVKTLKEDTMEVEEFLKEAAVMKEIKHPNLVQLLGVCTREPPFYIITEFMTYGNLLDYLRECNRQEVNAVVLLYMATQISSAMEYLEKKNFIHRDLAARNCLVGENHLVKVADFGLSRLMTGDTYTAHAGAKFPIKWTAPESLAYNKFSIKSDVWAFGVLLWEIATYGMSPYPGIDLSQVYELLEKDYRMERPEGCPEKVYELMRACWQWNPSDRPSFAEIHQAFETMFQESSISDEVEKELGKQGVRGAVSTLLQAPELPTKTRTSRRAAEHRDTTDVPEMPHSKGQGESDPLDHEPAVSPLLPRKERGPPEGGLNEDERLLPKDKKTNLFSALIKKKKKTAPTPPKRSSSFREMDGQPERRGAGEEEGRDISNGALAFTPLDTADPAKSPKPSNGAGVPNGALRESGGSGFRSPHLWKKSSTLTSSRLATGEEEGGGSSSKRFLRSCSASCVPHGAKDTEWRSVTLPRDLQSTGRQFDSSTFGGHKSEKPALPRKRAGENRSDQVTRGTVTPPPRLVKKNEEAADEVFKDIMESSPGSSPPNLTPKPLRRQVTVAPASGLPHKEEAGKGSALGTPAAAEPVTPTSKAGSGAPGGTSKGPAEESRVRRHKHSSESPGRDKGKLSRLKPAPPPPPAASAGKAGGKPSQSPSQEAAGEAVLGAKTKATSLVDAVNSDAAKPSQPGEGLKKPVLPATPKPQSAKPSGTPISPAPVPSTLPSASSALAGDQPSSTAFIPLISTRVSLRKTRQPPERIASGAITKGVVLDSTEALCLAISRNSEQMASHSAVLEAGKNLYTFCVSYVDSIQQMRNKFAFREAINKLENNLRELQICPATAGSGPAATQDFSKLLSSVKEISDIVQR
T1 sequence (P11274 whole entry, further chain, the tested form may be a part): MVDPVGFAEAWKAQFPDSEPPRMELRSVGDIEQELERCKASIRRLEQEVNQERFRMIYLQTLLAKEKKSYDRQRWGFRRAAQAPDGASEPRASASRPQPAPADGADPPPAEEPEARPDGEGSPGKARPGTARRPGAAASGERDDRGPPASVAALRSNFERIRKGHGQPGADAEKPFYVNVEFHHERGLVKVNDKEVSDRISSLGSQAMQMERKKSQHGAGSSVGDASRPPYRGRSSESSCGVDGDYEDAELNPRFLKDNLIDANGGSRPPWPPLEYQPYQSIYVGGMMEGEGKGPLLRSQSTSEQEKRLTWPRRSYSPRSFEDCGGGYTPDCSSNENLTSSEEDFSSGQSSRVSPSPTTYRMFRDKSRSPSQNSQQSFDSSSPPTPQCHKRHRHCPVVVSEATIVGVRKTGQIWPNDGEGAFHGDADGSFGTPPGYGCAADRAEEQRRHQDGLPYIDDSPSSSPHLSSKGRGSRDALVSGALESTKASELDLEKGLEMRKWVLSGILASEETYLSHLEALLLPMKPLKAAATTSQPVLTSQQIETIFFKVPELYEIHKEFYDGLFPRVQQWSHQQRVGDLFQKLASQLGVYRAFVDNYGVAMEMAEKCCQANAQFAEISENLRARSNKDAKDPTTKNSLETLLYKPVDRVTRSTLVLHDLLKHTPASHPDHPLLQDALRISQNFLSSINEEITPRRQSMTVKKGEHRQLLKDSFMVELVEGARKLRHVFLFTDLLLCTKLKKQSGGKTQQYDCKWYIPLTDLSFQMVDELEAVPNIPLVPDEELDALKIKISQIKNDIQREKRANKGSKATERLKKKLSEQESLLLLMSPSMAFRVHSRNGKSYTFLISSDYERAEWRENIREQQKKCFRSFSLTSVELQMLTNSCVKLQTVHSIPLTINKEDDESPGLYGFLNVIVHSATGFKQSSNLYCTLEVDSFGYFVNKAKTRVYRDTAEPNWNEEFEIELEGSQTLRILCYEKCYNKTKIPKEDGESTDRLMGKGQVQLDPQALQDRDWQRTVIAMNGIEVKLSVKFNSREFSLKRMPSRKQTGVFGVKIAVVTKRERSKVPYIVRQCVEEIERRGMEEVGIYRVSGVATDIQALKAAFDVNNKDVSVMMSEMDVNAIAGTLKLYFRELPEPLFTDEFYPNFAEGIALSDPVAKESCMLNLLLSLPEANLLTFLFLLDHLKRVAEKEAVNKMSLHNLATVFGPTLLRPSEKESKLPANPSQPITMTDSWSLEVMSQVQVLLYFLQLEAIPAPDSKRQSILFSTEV

K562 = assay: Growth inhibition of human K562 cells expressing p210Bcr/Abl after 96 hrs by trypan blue exclusion assay; format: functional, cell-based; details: K562, 96 h
Outline: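 K562 cells were kept in RPMI with 10% FBS and penicillin–streptomycin at 37 °C under 5% CO2. Cells were seeded at 1 × 10^5 cells/mL with a range of compound concentrations, using DMSO as the negative control. After 96 h, viability was counted by Trypan blue exclusion and expressed as percent of DMSO control to derive GI50.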

[3] = target: Bcr/Abl fusion protein (Homo sapiens) (UniProt P00519+P11274); assay: Inhibition of BCR/ABL p210 autophosphorylation in human K562 cells at 0.2 to 10 uM after 2 hrs by Western blot analysis; format: cell-based
Bcr/Abl fusion protein (Homo sapiens), sequence (P00519 whole entry, looked up, the tested form may be a part): as the sequence (P00519 whole entry, the tested form may be a part) above
Bcr/Abl fusion protein (Homo sapiens), sequence (P11274 whole entry, looked up, the tested form may be a part): as the sequence (P11274 whole entry, further chain, the tested form may be a part) above
Outline: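 Exponentially growing K562 cells were treated for 2 h with rising compound concentrations, diluted from 10 mM DMSO stocks via 1000× DMSO working stocks, or with DMSO vehicle. Lysates were run on 10% SDS–PAGE. Blots were probed sequentially for phospho-BCR-ABL and total BCR-ABL, detected with infrared-dye secondaries, and quantified by densitometry. The phospho signal was normalized to total, with % inhibition relative to vehicle.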

[4] = Aqueous solubility of the compound; format: physicochemical; details: buffer
DU-145 = assay: Growth inhibition of human DU145 cells after 96 hrs by trypan blue exclusion assay; format: functional; details: DU-145, 96 h
[5] = target: Serine/threonine-protein kinase PLK1 (Homo sapiens, UniProt P53350); assay: Inhibition of GST-tagged recombinant PLK1 after 20 mins by autoradiography
Outline: (§1)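 Kinase reactions were started by adding 1 µg recombinant substrate with unlabelled and 32P-labelled ATP. They ran 20 min at 30 °C and were stopped with 2× Laemmli buffer, then boiled 2 min and resolved on 12% SDS–PAGE. Substrate phosphorylation bands on autoradiograms were quantified by densitometry and plotted against log drug concentration. IC50 came from sigmoidal variable-slope nonlinear regression.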

Bcr/Abl fusion protein [6] = target: T1, Bcr/Abl fusion protein; assay: Inhibition of Bcr-Abl after 20 mins by autoradiography; format: protein assay
Outline: as §1

[7] = target: Proto-oncogene tyrosine-protein kinase Src (Homo sapiens, UniProt P12931); assay: Inhibition of GST-tagged recombinant Src after 20 mins by autoradiography
Proto-oncogene tyrosine-protein kinase Src, sequence (P12931 2-536 limits assumed): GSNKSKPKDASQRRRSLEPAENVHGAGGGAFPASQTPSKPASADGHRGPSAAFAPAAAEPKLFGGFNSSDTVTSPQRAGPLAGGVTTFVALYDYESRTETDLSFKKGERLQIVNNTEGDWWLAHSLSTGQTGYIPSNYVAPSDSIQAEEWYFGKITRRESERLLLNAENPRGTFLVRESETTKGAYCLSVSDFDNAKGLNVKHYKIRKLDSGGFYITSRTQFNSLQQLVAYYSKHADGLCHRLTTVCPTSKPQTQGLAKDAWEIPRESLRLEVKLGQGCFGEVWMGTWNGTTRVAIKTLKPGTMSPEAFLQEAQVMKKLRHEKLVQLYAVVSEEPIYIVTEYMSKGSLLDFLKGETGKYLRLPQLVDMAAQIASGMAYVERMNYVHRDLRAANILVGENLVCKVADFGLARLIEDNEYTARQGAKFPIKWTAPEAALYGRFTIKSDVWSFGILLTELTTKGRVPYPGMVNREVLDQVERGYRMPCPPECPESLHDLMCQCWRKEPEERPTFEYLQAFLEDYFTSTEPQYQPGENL
Outline: as §1

[8] = target: Receptor tyrosine-protein kinase erbB-2 (Homo sapiens, UniProt P04626); assay: Inhibition of ErbB2 by immunoprecipitation assay
Receptor tyrosine-protein kinase erbB-2, sequence (P04626 whole entry): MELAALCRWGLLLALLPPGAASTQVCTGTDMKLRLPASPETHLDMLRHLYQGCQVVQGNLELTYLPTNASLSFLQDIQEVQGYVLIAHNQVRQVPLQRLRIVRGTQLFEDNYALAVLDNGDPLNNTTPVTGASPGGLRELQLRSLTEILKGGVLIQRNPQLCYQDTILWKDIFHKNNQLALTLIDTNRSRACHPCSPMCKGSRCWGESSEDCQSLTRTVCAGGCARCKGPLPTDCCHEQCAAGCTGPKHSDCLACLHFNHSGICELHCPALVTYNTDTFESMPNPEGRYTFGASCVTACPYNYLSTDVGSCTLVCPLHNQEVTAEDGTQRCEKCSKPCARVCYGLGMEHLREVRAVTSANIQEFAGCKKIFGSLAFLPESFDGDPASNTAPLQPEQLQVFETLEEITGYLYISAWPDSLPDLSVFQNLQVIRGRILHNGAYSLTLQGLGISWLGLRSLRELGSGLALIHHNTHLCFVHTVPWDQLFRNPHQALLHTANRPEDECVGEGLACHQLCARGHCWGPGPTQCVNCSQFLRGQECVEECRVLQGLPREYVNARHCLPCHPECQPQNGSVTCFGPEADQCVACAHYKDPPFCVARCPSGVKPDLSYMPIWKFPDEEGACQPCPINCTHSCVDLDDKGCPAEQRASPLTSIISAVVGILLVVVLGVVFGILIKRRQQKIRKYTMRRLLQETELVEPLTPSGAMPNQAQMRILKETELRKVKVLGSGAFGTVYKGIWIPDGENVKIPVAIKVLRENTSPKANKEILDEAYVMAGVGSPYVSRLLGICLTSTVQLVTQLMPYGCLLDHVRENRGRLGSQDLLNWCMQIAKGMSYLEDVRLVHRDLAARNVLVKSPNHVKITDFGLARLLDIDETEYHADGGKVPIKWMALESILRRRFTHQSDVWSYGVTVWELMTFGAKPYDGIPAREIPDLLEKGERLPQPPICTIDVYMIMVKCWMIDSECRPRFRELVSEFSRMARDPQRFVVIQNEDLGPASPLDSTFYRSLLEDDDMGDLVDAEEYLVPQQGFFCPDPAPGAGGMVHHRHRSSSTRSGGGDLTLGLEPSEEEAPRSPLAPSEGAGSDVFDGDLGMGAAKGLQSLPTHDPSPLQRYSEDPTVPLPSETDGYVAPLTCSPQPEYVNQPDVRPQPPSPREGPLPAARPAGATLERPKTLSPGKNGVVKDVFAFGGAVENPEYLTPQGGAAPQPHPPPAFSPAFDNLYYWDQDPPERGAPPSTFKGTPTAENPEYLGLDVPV

[9] = target: Tyrosine-protein kinase Lyn (Homo sapiens, UniProt P07948); assay: Inhibition of GST-tagged recombinant LynB after 20 mins by autoradiography
Tyrosine-protein kinase Lyn, sequence (P07948 whole entry): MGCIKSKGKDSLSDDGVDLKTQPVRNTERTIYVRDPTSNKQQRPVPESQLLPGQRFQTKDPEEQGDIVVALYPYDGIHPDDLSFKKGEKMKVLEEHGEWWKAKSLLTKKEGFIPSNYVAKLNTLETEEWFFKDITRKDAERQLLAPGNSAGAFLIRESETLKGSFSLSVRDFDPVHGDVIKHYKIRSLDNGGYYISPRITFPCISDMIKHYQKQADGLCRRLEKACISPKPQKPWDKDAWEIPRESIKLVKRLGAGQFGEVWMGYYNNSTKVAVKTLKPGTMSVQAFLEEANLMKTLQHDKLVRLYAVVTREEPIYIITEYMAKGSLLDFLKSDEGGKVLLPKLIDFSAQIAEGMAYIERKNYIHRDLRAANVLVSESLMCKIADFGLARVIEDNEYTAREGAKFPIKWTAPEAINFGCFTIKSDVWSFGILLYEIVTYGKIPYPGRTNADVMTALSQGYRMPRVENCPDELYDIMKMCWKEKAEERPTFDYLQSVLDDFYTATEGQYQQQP
Outline: as §1

[10] = target: Epidermal growth factor receptor (Homo sapiens, UniProt P00533); assay: Inhibition of EGFR by immunoprecipitation assay
[11] = target: Cyclin-dependent kinase 1 (Homo sapiens, UniProt P06493); assay: Inhibition of GST-tagged recombinant CDK1 after 20 mins by autoradiography
Cyclin-dependent kinase 1, sequence (P06493 whole entry): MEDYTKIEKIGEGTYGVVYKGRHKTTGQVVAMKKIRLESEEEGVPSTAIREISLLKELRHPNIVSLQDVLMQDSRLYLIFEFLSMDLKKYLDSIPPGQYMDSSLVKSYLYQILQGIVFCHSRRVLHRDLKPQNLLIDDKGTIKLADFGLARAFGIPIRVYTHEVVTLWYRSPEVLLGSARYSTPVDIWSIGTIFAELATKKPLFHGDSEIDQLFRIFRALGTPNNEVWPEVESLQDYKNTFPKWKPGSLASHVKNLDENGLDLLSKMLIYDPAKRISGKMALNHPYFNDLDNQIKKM
Outline: as §1

Structure (SMILES)	solubility [1] [µg/mL]	IC50 (Bcr/Abl fusion protein [2]) [nM]	GI50 (K562) [nM]	IC50 (K562) [nM]	inhibition [3]	solubility [4] [µg/mL]	GI50 (DU-145) [nM]	IC50 [5] [µM]	IC50 (Bcr/Abl fusion protein [6]) [nM]	IC50 [7] [µM]	IC50 [8] [µM]	IC50 [9] [µM]	IC50 [10] [µM]	IC50 [11] [µM]
CN1CCN(CCNC(=O)c2ccc(C(=O)/C(=C\c3ccc(F)c([N+](=O)[O-])c3)SCc3ccc(Br)cc3)cc2)CC1	> 10000	2500	1000	2500	Active	> 10000	1000							
COC(=O)c1ccc(C(=O)/C(=C\c2ccc(F)c([N+](=O)[O-])c2)SCc2ccc(Br)cc2)cc1		750		300	Active	< 1000								
O=C(O)c1ccc(C(=O)/C(=C\c2ccc(F)c([N+](=O)[O-])c2)SCc2ccc(Cl)cc2)cc1		2500	10000	500		< 1000	50000							
O=C(O)c1ccc(C(=O)/C(=C\c2ccc(Cl)c([N+](=O)[O-])c2)SCc2ccc(Br)cc2)cc1		10000	1000	700		< 1000	500							

These reach a lower IC50 (Bcr/Abl fusion protein [2]). Values come first.

solubility [1] [µg/mL]	IC50 (Bcr/Abl fusion protein [2]) [nM]	GI50 (K562) [nM]	IC50 (K562) [nM]	inhibition [3]	solubility [4] [µg/mL]	GI50 (DU-145) [nM]	IC50 [5] [µM]	IC50 (Bcr/Abl fusion protein [6]) [nM]	IC50 [7] [µM]	IC50 [8] [µM]	IC50 [9] [µM]	IC50 [10] [µM]	IC50 [11] [µM]	Structure (SMILES)
> 10000	500		500		> 10000									CCN(CC)CCNC(=O)c1ccc(C(=O)/C(=C\c2ccc(F)c([N+](=O)[O-])c2)SCc2ccc(Br)cc2)cc1
> 10000	500	< 250	500	Active	> 10000	750								O=C(/C(=C\c1ccc(F)c([N+](=O)[O-])c1)SCc1ccc(Br)cc1)c1ccc(C(=O)N2CCN(CCO)CC2)cc1
	500	< 1000	300	Active	< 1000	1000	> 50	750	13.2	> 10	17	> 20	> 50	O=C(O)c1ccc(C(=O)/C(=C\c2ccc(F)c([N+](=O)[O-])c2)SCc2ccc(Br)cc2)cc1
> 10000	500		500	Active	> 10000									O=C(/C(=C\c1ccc(F)c([N+](=O)[O-])c1)SCc1ccc(F)cc1)c1ccc(C(=O)N2CCN(CCO)CC2)cc1
	200	< 1000	400	Active	< 1000	1000								O=C(O)c1ccc(C(=O)/C(=C\c2ccc(F)c([N+](=O)[O-])c2)SCc2ccc(C(F)(F)F)cc2)cc1
